Screening results: PubChem BioAssay, several laboratories
IDE cell activ: activators of human insulin-degrading enzyme in cells. HEK cells, FAbeta-B cleavage, fluorescence polarization; 0% vehicle, 100% cell-free pure enzyme wells. 0.073% of 340,000 active. AID 493087. activation, % at 5.96 µM. P14735;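 active means activation above the mean of all tested compounds plus 3 SD, set per screening campaign, cut at about 17% in these data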
HNF4A DNA FP: change in binding of human HNF4 alpha to DNA; activity change, % at 10 µM; AID 1224865; P41235; 0.3% of 360,000 active; HNF4a-FITC DNA binding, fluorescence polarization, 1 h; in the data active means activity change above about 30%, passing the limit was not always enough
Target sequence (P41235 whole entry, looked up): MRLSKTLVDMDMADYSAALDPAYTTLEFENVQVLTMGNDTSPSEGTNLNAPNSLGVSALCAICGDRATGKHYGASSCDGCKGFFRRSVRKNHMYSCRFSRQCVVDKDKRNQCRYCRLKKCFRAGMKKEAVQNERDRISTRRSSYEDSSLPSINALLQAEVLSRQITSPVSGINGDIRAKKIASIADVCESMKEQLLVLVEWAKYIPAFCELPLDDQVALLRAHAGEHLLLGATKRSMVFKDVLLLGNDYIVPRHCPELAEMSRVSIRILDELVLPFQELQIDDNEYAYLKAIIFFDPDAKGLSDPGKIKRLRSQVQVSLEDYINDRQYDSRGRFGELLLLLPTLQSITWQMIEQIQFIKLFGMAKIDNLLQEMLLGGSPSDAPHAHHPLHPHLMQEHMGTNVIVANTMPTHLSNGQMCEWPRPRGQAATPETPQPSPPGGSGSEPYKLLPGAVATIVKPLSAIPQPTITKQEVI
IDE cell inh: inhibitors of human insulin-degrading enzyme in cells; P14735; HEK cells, FAbetaB cleavage, fluorescence polarization; inhibition, % at 5.59 µM; 0.41% of 320,000 active;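 active means percent inhibition above the average of all tested compounds plus 3 SD, set per screening campaign, cut at about 16% in these data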;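 further: IDE supplied by intact live HEK cells; FP after avidin binding of uncleaved biotin substrate so inhibition keeps polarization high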
Rpn11 block: Rpn11 (human) deubiquitinase inhibition; AID 588493; human 26S proteasome, Ub4-pepOG fluorescence polarization; 20S core pre-blocked with epoxomicin; calls only at 20 µM; 0.59% of 360,000 active; O00487;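 active means inhibition at 20 µM, scaled to each plate's controls, above about 33%, limit read from the data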
CSN inh: CSN deneddylation inhibition; Purified CSN, SCF-Nedd8-OG deneddylation, fluorescence polarization; 0.38% of 360,000 active; AID 651999; Q92905; inhibition, % at 12.5 µM;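 active means pattern-corrected inhibition above about 35%, with an unprinted fluorescence ratio check between 0.5 and 1.5, limit read from the data, passing the limit was not always enough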
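Test system: Human Csn5 produced in HEK293T cells | Compound: 12.5 µM single point | Times: 90 min, room temperature | Signal: Fluorescence polarization readout | Read-out basis: % inhibition of substrate cleavage by Csn5 | Controls: no-enzyme wells high, enzyme-with-substrate wells low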
TPT1 inhibitor: blocks Candida albicans tRNA 2'-phosphotransferase. 0.81% of 300,000 active. recombinant caTPT1, FP RNA substrate dephosphorylation. inhibition, % at 5 µM. AID 1962;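 active means inhibition above the mean of all tested compounds plus 3 SD, set per screening campaign, cut at about 24% in these data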
IDE inh confirm: confirmation of human insulin-degrading enzyme inhibitors in cells. 51% of 1,200 active. AID 435028. shares compounds with IDE cell inh. HEK cells, FAbetaB cleavage, fluorescence polarization. inhibition, % at 5.59 µM;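 active means mean inhibition across triplicate wells above the cutoff set by the earlier primary insulin-degrading enzyme screen, cut at about 16% in these data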
HEK293 tox: counter-screen for IDE inhibitors: cytotoxicity in HEK cells; shares compounds with IDE cell inh; HEK293 cytotoxicity, ATP luminescence; inhibition, % at 5.59 µM; 28% of 1,200 active; in the data active means inhibition above about 22%
IDE FP artifact: fluorescence interference counter-screen for IDE inhibitors | shares compounds with IDE cell inh | FP counterscreen for fluorescent artifacts, IDE probe project | IC50, µM | 30 tested, under 10 active; call rule not given here
Each line names hits and unclear results; the compound was inactive in the other large screens (follow-up assays come after a bar, where shown). A selection: hits, their analogues and other compounds. The true share with any hit is near 1.7%.

COc1ccc(N2CCN(CC(=O)NCc3ccccc3)CC2)cc1	none
COc1cc(/C=N\NC(=O)c2ccc(-c3ccccc3)cc2)cc(Br)c1O	IDE cell inh 21.2 | IDE inh confirm inactive | HEK293 tox inactive
COc1ccc(CNC(=O)c2c(-c3cc(Cl)c(OC)c(Cl)c3)noc2C)cc1	none
CCCCOc1ncnc2c1[nH]c1ccc(OC)cc12	IDE cell inh 21.3 (no result: IDE cell activ, HNF4A DNA FP, Rpn11 block, CSN inh) | IDE inh confirm inactive | HEK293 tox 37.9
CCCc1cc(=O)oc2c3c(cc(OCC(=O)NCc4ccncc4)c12)OC(C)(C)CC3	IDE cell inh 22.8 | IDE inh confirm inactive | HEK293 tox 25.2
O=c1[nH]c(Nc2ccccc2)cc2ccccc12	IDE cell inh 19 | IDE inh confirm inactive | HEK293 tox inactive
Cc1csc(NC(=O)CSc2nc(C(C)C)nc3c2c(=O)n(C)c(=O)n3C)n1	none
Cc1sc2ncn(CC(=O)NCCCC(=O)N3CCCCC3)c(=O)c2c1C	none
Nc1ccc2nc3c(=O)n(CCc4ccccc4)c(=O)[nH]c3nc2c1	IDE cell inh 32 (no result: IDE cell activ) | IDE inh confirm 63 | HEK293 tox inactive
N#CC1=C(N)Oc2ccc3ccc(O)cc3c2C1c1cccnc1 (configuration not stated)	none
CNC(=O)c1[nH]cnc1C(=O)Nc1ccccc1	none (no result: TPT1 inhibitor)
Cc1nc2ccccc2c(=O)n1-c1ccc(NS(=O)(=O)c2ccc(F)cc2)cc1	IDE cell inh 22 | IDE inh confirm inactive | HEK293 tox inactive
Cc1ccc2c(c1)N(CCC(=O)NCc1ccc3c(c1)OCO3)C(=O)CO2	none
CCOC(=O)c1c(/N=C/C2C(=O)CCCC2=O)sc2c1CCCC2	none (no result: IDE cell activ)
COc1cc(/C=C2\SC(=S)N(NC(C)=O)C2=O)ccc1OC(=O)c1ccco1	IDE cell inh 22.1 (no result: TPT1 inhibitor) | IDE inh confirm 66.2 | HEK293 tox inactive | IDE FP artifact inactive
NC(=S)N/N=C\c1ccc(-c2cccc(Cl)c2Cl)o1	IDE cell inh 27 | IDE inh confirm inactive | HEK293 tox 28
CCCCCCc1cc2cc(/C(N)=N/NC(=O)c3ccncc3)c(=O)oc2cc1O	IDE cell inh 28.6 (not shown: Rpn11 block, TPT1 inhibitor) | IDE inh confirm 97.0 | HEK293 tox inactive
CCCCNc1c(-c2cccc(OC)c2)nc2nc(C)cc(C)n12	none (no result: IDE cell activ, IDE cell inh, Rpn11 block, TPT1 inhibitor)
S=C(NCC1CCCO1)N1CCN(c2nc(-c3ccc(Cl)cc3)cs2)CC1 (configuration not stated)	IDE cell inh 21 | IDE inh confirm inactive | HEK293 tox 54
CCOc1ccc(NC(=O)CSc2nc3[nH]ncc3c(=O)n2-c2ccccc2OC)cc1	IDE cell inh 62 | IDE inh confirm inactive | HEK293 tox inactive
O=C(NCC1CCCO1)C(c1cccs1)N(Cc1ccccc1Cl)C(=O)c1ccc(-c2ccccc2)[nH]1 (configuration not stated)	none
O=C(CSc1nnc(-c2cccc(Cl)c2)n1Cc1ccco1)c1ccc2ccccc2c1	none (no result: IDE cell activ, HNF4A DNA FP, IDE cell inh, Rpn11 block, CSN inh, TPT1 inhibitor) | IDE FP artifact inactive
c1ccc(Cn2ncc3c(NCc4ccco4)ncnc32)cc1	IDE cell inh 17.9 | IDE inh confirm inactive | HEK293 tox inactive
S=C(NCCCN1CCOCC1)N1CCN(c2nc(-c3ccccc3)cs2)CC1	IDE cell inh 23 | IDE inh confirm inactive | HEK293 tox 27
CCCN(CC(=O)Nc1ccccc1C)C(=O)c1ccc(-c2ccc(C(C)=O)cc2)o1	none
Cn1ncc(Br)c1NC(=O)c1ccco1	none
N#CC1=C(N)Oc2cc(O)ccc2C1c1cccnc1 (configuration not stated)	IDE cell inh 82 | IDE inh confirm inactive | HEK293 tox inactive
c1ccc(-n2ncc3c(NCc4ccco4)ncnc32)cc1	none
